Measured values: ChEMBL document CHEMBL4270630

What was measured:
[1] = Cytotoxicity against MDCK cells assessed as alteration in cell morphology after 3 days by microscopic method; assay type: cell-based, Canis lupus familiaris; conditions: dog
How it was run: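 Mock-infected MDCK cells were treated with compounds in parallel with the antiviral assay, 3 days at 35 °C. MCC is the concentration causing minimal change in cell morphology by microscopy. CC50 is the 50% cytotoxic concentration by MTS formazan viability assay.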

Influenza B virus [2] = experiment: Antiviral activity against Influenza B virus B/Ned/537/05 infected in MDCK cells assessed as reduction in virus-induced cytopathic effect after 3 days by microscopic method; assay type: functional, organism-based; conditions: B/Ned/537/05, MDCK, 72 h
How it was run: (§1)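 Semi-confluent MDCK cells were infected at an MOI of 0.0004 PFU/cell in Ultra-MDCK infection medium with 2 μg/mL TPCK-trypsin, together with compounds. After 3 days at 35 °C, CPE was scored by microscopy and confirmed by MTS formazan viability. Values are means of two to five independent tests.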

[3] = Cytotoxicity against human A549 cells assessed as changes in cell morphology after 3 days by microscopic method; assay type: cell-based
How it was run: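 Mock-infected A549 cells were incubated with compounds for 3 days. MCC is the concentration causing minimal change in cell morphology by microscopy.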

Influenza A virus [4] = experiment: Antiviral activity against Influenza A virus A/Virginia/ATCC3/2009(H1N1pdm) infected in MDCK cells after 3 days by MTS assay; assay type: functional, organism-based, Influenza A virus (A/Virginia/03/2009(H1N1)); conditions: 72 h
How it was run: (§2)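 Semi-confluent MDCK cells were infected at an MOI of 0.0004 PFU/cell in Ultra-MDCK infection medium with 2 μg/mL TPCK-trypsin, together with compounds. After 3 days at 35 °C, CPE was scored by microscopy and confirmed by MTS formazan viability. EC50 is the concentration giving 50% inhibition of virus-induced CPE. Values are means of two to five independent tests.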

MDCK = experiment: Cytotoxicity against MDCK cells assessed as reduction in cell viability after 3 days by MTS assay; assay type: cell-based, Canis lupus familiaris; conditions: dog, mdck, 72 h
H3N2 subtype [5] = experiment: Antiviral activity against Influenza A virus A/HK/7/87(H3N2) infected in MDCK cells after 3 days by MTS assay; assay type: functional, organism-based; conditions: A/Hong Kong/7/1987(H3N2), 72 h; how it was run: as §2
Influenza A virus [6] = experiment: Antiviral activity against Influenza A virus A/PR/8/34(H1N1) infected in MDCK cells after 3 days by MTS assay; assay type: functional, organism-based, A/Puerto Rico/8/1934(H1N1); conditions: Influenza A virus, A/Puerto Rico/8/1934(H1N1), MDCK, 72 h; how it was run: as §2
Influenza A virus [7] = experiment: Antiviral activity against Influenza A virus A/Virginia/ATCC3/2009(H1N1pdm) infected in MDCK cells assessed as reduction in virus-induced cytopathic effect after 3 days by microscopic method; assay type: functional, organism-based, Influenza A virus (A/Virginia/03/2009(H1N1)); conditions: 72 h; how it was run: as §2
Human coronavirus 229E [8] = experiment: Antiviral activity against Human coronavirus 229E infected in human A549 cells assessed as reduction in virus RNA level after 3 days by qRT-PCR method; assay type: functional; conditions: A549, 72 h
How it was run: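 Confluent A549 cells were infected with HCoV-229E in 2% FCS medium with compounds present. The inoculum was removed at 1 h and compounds were kept on at 35 °C. Supernatants were harvested at day 3, lysed at 75 °C for 10 min, and viral genome copies counted by one-step qRT-PCR.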

Influenza A virus [9] = experiment: Antiviral activity against Influenza A virus A/PR/8/34(H1N1) infected in MDCK cells assessed as reduction in virus-induced cytopathic effect after 3 days by microscopic method; assay type: functional, organism-based, A/Puerto Rico/8/1934(H1N1); conditions: Influenza A virus, A/Puerto Rico/8/1934(H1N1), MDCK, 72 h; how it was run: as §2
Influenza B virus [10] = experiment: Antiviral activity against Influenza B virus B/Ned/537/05 infected in MDCK cells after 3 days by MTS assay; assay type: functional, organism-based; conditions: B/Ned/537/05, MDCK, 72 h; how it was run: as §1
[11] = Cytotoxicity against HEL299 cells assessed as changes in cell morphology after 5 days by microscopic method; assay type: cell-based, HEL 299; conditions: human
How it was run: (§3)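 Confluent HEL 299 cells in medium with 2% FCS were exposed to HCoV-229E (100 CCID50/well) together with compounds and held for 5 days at 35 °C. EC50 (CPE reduction) and MCC (minimal morphology change) were determined by microscopy. SI is MCC/EC50.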

H3N2 subtype [12] = experiment: Antiviral activity against Influenza A virus A/HK/7/87(H3N2) infected in MDCK cells assessed as reduction in virus-induced cytopathic effect after 3 days by microscopic method; assay type: functional, organism-based; conditions: A/Hong Kong/7/1987(H3N2), 72 h; how it was run: as §2
Human coronavirus 229E [13] = experiment: Antiviral activity against Human coronavirus 229E infected in HEL299 cells assessed as reduction in virus induced cytopathic effect after 5 days by microscopic method; assay type: functional, organism-based; conditions: HEL 299, 120 h; how it was run: as §3

Row | SMILES | MCC at 72 h [1] [µM] | EC50 (Influenza B virus [2]) [nM] | MCC at 72 h [3] [µM] | EC50 (Influenza A virus [4]) [µM] | CC50 (MDCK) [µM] | EC50 (H3N2 subtype [5]) [µM] | EC50 (Influenza A virus [6]) [µM] | EC50 (Influenza A virus [7]) [µM] | EC90 (Human coronavirus 229E [8]) [µM] | EC99 (Human coronavirus 229E [8]) [µM] | EC50 (Influenza A virus [9]) [µM] | EC50 (Influenza B virus [10]) [µM] | MCC at 120 h [11] [µM] | EC50 (H3N2 subtype [12]) [µM] | EC50 (Human coronavirus 229E [13]) [µM]
1 | CCCCCCSC1=C(SCCCCCC)C(=O)N(CCOCCOCCOCCOCc2cn(C3C(=O)N[C@@H]4Cc5ccc(c(Cl)c5)Oc5cc6cc(c5O)Oc5ccc(cc5Cl)[C@@H](O[C@@H]5O[C@H](CO)[C@@H](O)[C@H](O)[C@H]5NC(C)=O)[C@H]5NC(=O)[C@H](NC(O)[C@@H]6NC(=O)[C@@H](NC4=O)c4cc(O)cc(c4)Oc4cc3ccc4O)c3ccc(O)c(c3)-c3c(O)cc(O)cc3[C@H](C(=O)O)NC5=O)nn2)C1=O (stereo not given in full) | 20 | 1800 | > 50 | 6 | 65 | 2.9 | 3.5 | 2.7 | 7.6 | 21 | 2 | 3.6 | ≥ 20 | 2 | 5.4
2 | CCCCSC1=C(SCCCC)C(=O)N(Cc2cn(C3C(=O)N[C@@H]4Cc5ccc(c(Cl)c5)Oc5cc6cc(c5O)Oc5ccc(cc5Cl)[C@@H](O[C@@H]5O[C@H](CO)[C@@H](O)[C@H](O)[C@H]5NC(C)=O)[C@H]5NC(=O)[C@H](NC(O)[C@@H]6NC(=O)[C@@H](NC4=O)c4cc(O)cc(c4)Oc4cc3ccc4O)c3ccc(O)c(c3)-c3c(O)cc(O)cc3[C@H](C(=O)O)NC5=O)nn2)C1=O (stereo not given in full) | 20 | 2500 | > 50 | 7.4 | 28 | 4.9 | 3.2 | 9.8 | 5.9 | 11 | 2.1 | 3.5 | ≥ 20 | > 100 | 5.4
3 | CCCCCCSC1=C(SCCCCCC)C(=O)N(Cc2cn(C3C(=O)N[C@@H]4Cc5ccc(c(Cl)c5)Oc5cc6cc(c5O)Oc5ccc(cc5Cl)[C@@H](O[C@@H]5O[C@H](CO)[C@@H](O)[C@H](O)[C@H]5NC(C)=O)[C@H]5NC(=O)[C@H](NC(O)[C@@H]6NC(=O)[C@@H](NC4=O)c4cc(O)cc(c4)Oc4cc3ccc4O)c3ccc(O)c(c3)-c3c(O)cc(O)cc3[C@H](C(=O)O)NC5=O)nn2)C1=O (stereo not given in full) | ≥ 4 | 2300 | ≥ 50 | 2.9 | 12 | 1.9 | > 100 | 4 | 6.4 | 9.5 | 3.1 | 2.7 | ≥ 20 | 1.9 | 8.9
4 | CCCCCCCCOCc1cn(CCOCCOCCOCCOCc2cn([C@H]3C(=O)N[C@@H]4Cc5ccc(c(Cl)c5)Oc5cc6cc(c5O)Oc5ccc(cc5Cl)[C@@H](O[C@@H]5O[C@H](CO)[C@@H](O)[C@H](O)[C@H]5NC(C)=O)[C@H]5NC(=O)[C@H](NC(O)[C@@H]6NC(=O)[C@@H](NC4=O)c4cc(O)cc(c4)Oc4cc3ccc4O)c3ccc(O)c(c3)-c3c(O)cc(O)cc3[C@H](C(=O)O)NC5=O)nn2)nn1 (stereo not given in full) | 20 | > 100000 | > 50 | > 100 | 19 | > 100 | > 100 | > 100 | 23 | 30 | > 100 | > 100 | 100 | > 100 | 8.9
5 | CCCCCCSC1=C(SCCCCCC)C(=O)N([C@H]2C(=O)N[C@@H]3Cc4ccc(c(Cl)c4)Oc4cc5cc(c4O)Oc4ccc(cc4Cl)[C@@H](O[C@@H]4O[C@H](CO)[C@@H](O)[C@H](O)[C@H]4NC(C)=O)[C@H]4NC(=O)[C@H](NC(O)[C@@H]5NC(=O)[C@@H](NC3=O)c3cc(O)cc(c3)Oc3cc2ccc3O)c2ccc(O)c(c2)-c2c(O)cc(O)cc2[C@H](C(=O)O)NC4=O)C1=O (stereo not given in full) | 4 | > 100000 | 50 | > 100 | 9.8 | > 100 | > 100 | > 100 | 5.8 | 9.4 | > 100 | > 100 | ≥ 20 | > 100 | 5.4
6 | CC(=O)N[C@H]1[C@H](O[C@@H]2c3ccc(c(Cl)c3)Oc3cc4cc(c3O)Oc3ccc(cc3Cl)C[C@H]3NC(=O)[C@H](NS(=O)(=O)c5ccccc5)c5ccc(O)c(c5)Oc5cc(O)cc(c5)[C@H](NC3=O)C(=O)N[C@H]4C(O)N[C@H]3C(=O)N[C@H]2C(=O)N[C@@H](C(=O)O)c2cc(O)cc(O)c2-c2cc3ccc2O)O[C@H](CO)[C@@H](O)[C@@H]1O (stereo not given in full) | 100 | 51000 | > 50 | 52 | > 100 | 23 | 27 | 46 | 6.8 | 11 | 16 | 21 | ≥ 20 | 25 | 5.5
7 | CCCCSC1=C(SCCCC)C(=O)N([C@H]2C(=O)N[C@@H]3Cc4ccc(c(Cl)c4)Oc4cc5cc(c4O)Oc4ccc(cc4Cl)[C@@H](O[C@@H]4O[C@H](CO)[C@@H](O)[C@H](O)[C@H]4NC(C)=O)[C@H]4NC(=O)[C@H](NC(O)[C@@H]5NC(=O)[C@@H](NC3=O)c3cc(O)cc(c3)Oc3cc2ccc3O)c2ccc(O)c(c2)-c2c(O)cc(O)cc2[C@H](C(=O)O)NC4=O)C1=O (stereo not given in full) | 4 | > 100000 | 50 | 2.6 | 8.6 | > 100 | > 100 | 2.9 | 4.1 | 10 | > 100 | > 100 | ≥ 20 | > 100 | 5.4
